In ChEMBL document CHEMBL4184327, “Aromatic-Based Design of Highly Active and Noncalcemic Vitamin D Receptor Agonists” (J Med Chem, 2018):
Active and inactive are the calls of the source. No cut-off for these calls is given here.

Tests used:
[1] = system: MCF7; experiment: Antiproliferative activity against 2D culture of human MCF7 cells assessed as cell proliferation at 100 nM after 48 hrs by MTT assay; type: functional; settings: MCF7, 48 h, read-out: Activity
Method in brief: (§1)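 MTT assay in 2D cultures; cells grown in DMEM with 10% FBS, penicillin/streptomycin, 2 mM L-glutamine at 37 °C in 5% CO2, then treated in charcoal-treated FCS medium for 48 h at 100 nM. Ethanol vehicle controls; proliferation expressed as percentage ± SD of vehicle-treated cells.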

[2] = system: HaCaT; experiment: Induction of human HaCaT cell differentiation at 100 nM after 48 hrs; type: functional, cell-based
Method in brief: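 HaCaT keratinocytes treated with 100 nM for 48 hours in charcoal-treated FCS medium, ethanol vehicle control, and differentiation then assessed.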

[3] = system: SK-OV-3; experiment: Antiproliferative activity against 2D culture of human SKOV3 cells assessed as cell proliferation at 100 nM after 48 hrs by MTT assay; type: functional; settings: SK-OV-3, 48 h, read-out: Activity; method in brief: as §1
[4] = Antiproliferative activity against 2D culture of human HaCaT cells assessed as cell proliferation at 100 nM after 48 hrs by MTT assay; type: cell-based; settings: HaCaT cells (2D culture), read-out: Activity; method in brief: as §1
[5] = system: MCF7; experiment: Antiproliferative activity against 3D culture of human MCF7 cells assessed as cell proliferation at 100 nM after 5 days by DAPI staining-based phase contrast microscopic method; type: functional; settings: MCF7, 120 h, read-out: Activity
Method in brief: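 Three-dimensional MCF-7 cultures treated 5 days with 10^-7 M in charcoal-treated FCS medium; ethanol vehicle. Phase-contrast photographs taken, sphere diameters traced manually across each sphere and scored as relative units; proliferation given as percentage ± SD of vehicle-treated cells.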

[6] = system: PC-3; experiment: Antiproliferative activity against 2D culture of human PC3 cells assessed as cell proliferation at 100 nM after 48 hrs by MTT assay; type: functional; settings: PC-3, 48 h, read-out: Activity; method in brief: as §1
[7] = molecular target: T1, Vitamin D3 receptor (Homo sapiens) (UniProt P11473); experiment: Agonist activity at VDR in human MCF7 cells assessed as transcription of CYP24A1 gene after 24 hrs by luciferase reporter gene assay relative to 1,25D; type: cell-based
T1 sequence (whole entry): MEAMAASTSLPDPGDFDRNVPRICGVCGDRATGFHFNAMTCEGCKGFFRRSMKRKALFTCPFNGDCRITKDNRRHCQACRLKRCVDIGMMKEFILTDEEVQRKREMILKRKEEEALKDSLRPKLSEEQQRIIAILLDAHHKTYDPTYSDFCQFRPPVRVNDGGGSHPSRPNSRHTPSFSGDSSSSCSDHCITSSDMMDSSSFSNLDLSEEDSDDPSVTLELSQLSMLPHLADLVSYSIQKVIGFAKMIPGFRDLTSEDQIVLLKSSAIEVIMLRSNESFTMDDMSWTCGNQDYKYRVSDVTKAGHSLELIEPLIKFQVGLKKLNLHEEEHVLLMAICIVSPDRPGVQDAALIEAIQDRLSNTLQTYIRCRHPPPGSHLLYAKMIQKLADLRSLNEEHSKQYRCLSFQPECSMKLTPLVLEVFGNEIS
Method in brief: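 Cells transfected with 1 µg pCYP24A1-Luc plasmid (luciferase under a consensus VDRE from the 24-hydroxylase promoter); after 24 h medium replaced with compound at 10^-11 to 10^-6 M. Bioluminescence imaged and total photon counts quantified. EC50 from dose-response curves as concentration raising luciferase activity by 50%; ratio given as analogue EC50 relative to 1,25D.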

[8] = system: Mus musculus; experiment: Hypercalcemic activity in CD1 mouse assessed as serum calcium levels at 0.3 ug/kg, ip administered every other day for 3 weeks measured on […] relative to 1,25D; type: ADME, organism-based; settings: in vivo, 0.0003 mg/kg, 504 h
Method in brief: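 Mice dosed every other day for 21 days at 0.3 µg/kg, n=5 per group, with vehicle controls; serum calcium reported as mean ± SD.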

[9] = molecular target: T2, Vitamin D3 receptor (Homo sapiens, UniProt P11473); experiment: Agonist activity at VDR in human MCF7 cells assessed as increase in transcription of CYP24A1 gene after 24 hrs by luciferase reporter gene assay; type: cell-based
T2 sequence (P11473 whole entry): T1 sequence (whole entry)

[10] = molecular target: T1, Vitamin D3 receptor (Homo sapiens); experiment: Displacement of fluormone from human full length VDR after 2 hrs by fluorescence polarization assay relative to 1,25D; settings: concentration not given here
Method in brief: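 Competitive fluorescence polarization VDR binding kit used per manufacturer conditions; compounds tested from 10^-11 to 10^-5 M. IC50 calculated from averaged measurements; activity also expressed as percentage with 1,25D set to 100%.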

[11] = molecular target: T2, Vitamin D3 receptor; experiment: Displacement of fluormone from human full length VDR after 2 hrs by fluorescence polarization assay
[12] = system: MDA-MB-231; experiment: Antitumor activity against luciferase expressing human MDA-MB-231 cells xenografted in SCID mouse assessed as tumor growth inhibition at 1 ug/kg, ip administered every other day measured every 7 days […] to day 28 post last dose; type: functional, organism-based
Method in brief: (§2)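 SCID mice given subcutaneous MDA-MB-231-luc cells; ten days later (treatment day 0) split into two groups, dosed i.p. at 1 µg/kg in sesame oil, controls sesame oil. Tumor growth followed by in vivo bioluminescence imaging (photon flux) every 7 days until day 28; survival followed to day 60.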

[13] = system: MDA-MB-436; experiment: Cytotoxicity against 3D culture of cancer stem cells derived from human MDA-MB-436 cells assessed as decrease in growth of mammospheres at 100 nM after 5 days by DAPI staining-based phase contrast microscopic method; type: functional, cell-based
Method in brief: (§3)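 MDA-MB-436 cells enriched in cancer stem cells grown in a commercial 3D sphere assay per manufacturer's instructions; ethanol or compound (10^-8 or 10^-7 M) added for 5 days. Mammosphere number and diameter quantified from phase-contrast images by manual diameter tracing.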

[14] = system: MDA-MB-436; experiment: Cytotoxicity against 3D culture of cancer stem cells derived from human MDA-MB-436 cells assessed as decrease in number of mammospheres at 100 nM after 5 days by DAPI staining-based phase contrast microscopic method; type: functional, cell-based; method in brief: as §3
[15] = system: Mus musculus; experiment: Toxicity in CD1 mouse assessed as effect on liver at 0.5 to 5 ug/kg, ip administered every other day for 3 weeks measured on […] by hematoxylin and eosin staining-based assay; type: organism-based; settings: in vivo, 504 h
[16] = system: MDA-MB-231; experiment: Antitumor activity against luciferase expressing human MDA-MB-231 cells xenografted in SCID mouse assessed as increase in mouse survival at 1 ug/kg, ip administered every other day starting from day 10 post tumor implantation to day 60; type: functional, organism-based; method in brief: as §2
[17] = system: Mus musculus; experiment: Toxicity in CD1 mouse assessed as effect on kidney at 0.5 to 5 ug/kg, ip administered every other day for 3 weeks measured on […] by hematoxylin and eosin staining-based assay; type: organism-based; settings: in vivo, 504 h
[18] = system: Mus musculus; experiment: Toxicity in CD1 mouse assessed as body weight loss at 0.5 to 5 ug/kg, ip administered every other day for 3 weeks measured every week during compound dosing; type: organism-based; settings: in vivo, 504 h
[19] = system: Mus musculus; experiment: Hypercalcemic activity in CD1 mouse serum at 0.5 to 5 ug/kg, ip administered every other day for 3 weeks measured on […]; type: ADME, organism-based; settings: in vivo, 504 h

Activity [7] [%] | Activity [8] [%] | EC50 [9] [nM] | inhibition [10] [%] | IC50 [11] [nM] | SMILES | growth at 0.1 µM [1] [%] | Activity [2] | growth at 0.1 µM [3] [%] | viability at 48 h, 0.1 µM [4] [%] | growth at 0.1 µM [5] [%] | growth at 0.1 µM [6] [%] | TGI [12] | Activity [13] | Activity [14] | Activity [15] | Activity [16] | Activity [17] | Activity [18] | Activity [19]
 |  |  |  |  | C=C1/C(=C\C=C2/CCC[C@]3(C)[C@@H]([C@H](C)CCCC(C)(C)O)CC[C@@H]23)C[C@@H](O)C[C@@H]1O [CALCITRIOL] | 66 | Active | 78 | 69 | 61 | 77 |  |  |  |  |  |  |  | 
5 | 0 | 29 to 40 | 7 | 3.5 to 160 | C=C1/C(=C\C=C(/CCCCCCC)c2cccc(CCCCCC(C)(C)O)c2)C[C@@H](O)C[C@@H]1O | 69 | Active | 83 | 71 | 55 | 79 |  |  |  |  |  |  |  | 
19 | 34 | 9 to 11 | 12 | 10 to 18 | C=C1/C(=C\C=C(/CCCC)c2cccc(CCCCCC(C)(C)O)c2)C[C@@H](O)C[C@@H]1O | 74 | Active | 81 | 71 | 84 | 84 |  |  |  |  |  |  |  | 
17 | 0 | 10 to 13 | 9 | 8.3 to 40 | C=C1/C(=C\C=C(/CCCCCC)c2cccc(CCCCCC(C)(C)O)c2)C[C@@H](O)C[C@@H]1O | 78 | Active | 76 | 74 | 79 | 80 |  |  |  |  |  |  |  | 
33 | 0 | 5.6 to 6.2 | 24 | 4.5 to 11 | C=C1/C(=C\C=C(/CC)c2cccc(CCCCCC(C)(C)O)c2)C[C@@H](O)C[C@@H]1O | 65 | Active | 78 | 68 | 69 | 78 | Active | Active | Active | Non-Toxic | Active | Non-Toxic | Non-Toxic | Non-Toxic
21 | 41 | 8.6 to 9.9 | 10 | 5.6 to 55 | C=C1/C(=C\C=C(/CCC)c2cccc(CCCCCC(C)(C)O)c2)C[C@@H](O)C[C@@H]1O | 69 | Active | 82 | 71 | 74 | 83 |  |  |  |  |  |  |  | 
